Assay results taken from ChEMBL document CHEMBL3525906, “A comprehensive assessment of repaglinide metabolic pathways: impact of choice of in vitro system and relative enzyme contribution to in vitro clearance” (Drug Metab Dispos, 2012).

Assays:
[1] = species on record: Homo sapiens; test: Ratio of AUC in human patient at 0.25 mg to AUC in human patient at 0.25 mg co-treated with telithromycin and montelukast; assay type: ADME, organism-based; conditions: in vivo
[2] = target: T1, Cytochrome P450 3A5 (Homo sapiens, UniProt P20815); test: Unbound intrinsic clearance in human recombinant CYP3A5 expressed in insect cells assessed as enzyme-mediated 3'-hydroxy repaglinide formation per nanomole of protein at 0.5 to 150 uM by LC-MS/MS method; assay type: ADME
[3] = test system: Liver microsome; test: Unbound intrinsic clearance in human liver microsomes assessed as glucuronide formation measured per mg of protein at 0.5 to 150 uM by LC-MS/MS method; assay type: ADME
[4] = test system: Hepatocyte; test: Unbound intrinsic clearance in human hepatocytes assessed as 2-despiperidyl-2-(5-carboxypentylamine) repaglinide formation measured per 10^6 cells at 0.5 to 150 uM by LC-MS/MS method; assay type: ADME, cell-based
[5] = test system: Liver microsome; test: Drug metabolism in human liver microsomes assessed as glucuronide formation measured per mg of protein at 0.5 to 150 uM by LC-MS/MS method; assay type: ADME
[6] = Drug metabolism in human hepatic S9 fraction assessed as glucuronide formation measured per mg of protein at 0.5 to 150 uM by LC-MS/MS method; assay type: ADME, Liver; conditions: s9, 150 µM
[7] = species on record: Homo sapiens; test: Ratio of AUC in human patient at 0.25 mg to AUC in human patient at 0.25 mg co-treated with atorvastatin; assay type: ADME, organism-based; conditions: in vivo
[8] = Drug metabolism in human hepatocytes assessed as 3'-hydroxy repaglinide formation by LC-MS/MS method; assay type: ADME, cell-based, Hepatocyte
[9] = species on record: Homo sapiens; test: Drug metabolism in human patient assessed as fold change in metabolite M2/M4 AUC ratio at 0.25 mg co-treated with atorvastatin relative to atorvastatin non-treated patient; assay type: ADME, organism-based; conditions: in vivo
[10] = Fraction metabolism via UGT in human liver microsomes; assay type: ADME
[11] = Drug metabolism in human hepatic S9 fraction assessed as 3'-hydroxy repaglinide formation measured per mg of protein at 0.5 to 150 uM by LC-MS/MS method; assay type: ADME, Liver; conditions: s9, 150 µM
[12] = target: T2, Cytochrome P450 2C8 (Homo sapiens, UniProt P10632); test: Unbound intrinsic clearance in human recombinant CYP2C8 expressed in insect cells assessed as enzyme-mediated 3'-hydroxy repaglinide formation per nanomole of protein at 0.5 to 150 uM by LC-MS/MS method; assay type: ADME
T2 sequence (P10632 whole entry): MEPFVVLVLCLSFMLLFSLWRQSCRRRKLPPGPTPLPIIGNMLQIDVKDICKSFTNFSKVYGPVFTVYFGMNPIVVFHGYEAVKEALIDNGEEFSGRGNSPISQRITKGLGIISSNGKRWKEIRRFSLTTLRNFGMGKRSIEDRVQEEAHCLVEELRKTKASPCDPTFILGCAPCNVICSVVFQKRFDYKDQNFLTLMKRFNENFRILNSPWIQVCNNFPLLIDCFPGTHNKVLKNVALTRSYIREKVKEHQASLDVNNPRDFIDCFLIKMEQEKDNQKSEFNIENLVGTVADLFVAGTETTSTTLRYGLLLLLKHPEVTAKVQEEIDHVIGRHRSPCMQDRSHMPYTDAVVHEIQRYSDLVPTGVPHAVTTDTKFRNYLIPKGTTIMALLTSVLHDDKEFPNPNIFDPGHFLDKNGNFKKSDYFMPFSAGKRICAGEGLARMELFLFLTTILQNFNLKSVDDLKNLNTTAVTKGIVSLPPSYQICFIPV

[13] = species on record: Homo sapiens; test: Drug metabolism in variable SLCO1B1 genotype containing human patient assessed as fold change in metabolite M2/M4 AUC ratio at 0.25 mg co-treated with gemfibrozil relative to gemfibrozil non-treated patient; assay type: ADME, organism-based; conditions: in vivo
[14] = species on record: Homo sapiens; test: Drug metabolism in human patient assessed as fold change in metabolite M2/M4 AUC ratio at 0.25 mg co-treated with montelukast relative to montelukast non-treated patient; assay type: ADME, organism-based; conditions: in vivo
[15] = target: Cytochrome P450 3A4 (Homo sapiens, UniProt P08684); test: Fraction metabolism via CYP3A4 in human hepatocytes; assay type: ADME, cell-based, Hepatocyte
[16] = species on record: Homo sapiens; test: Ratio of AUC in human patient at 0.25 mg to AUC in human patient at 0.25 mg co-treated with gemfibrozil; assay type: ADME, organism-based; conditions: in vivo
[17] = Drug metabolism in human hepatic S9 fraction assessed as 2-despiperidyl-2-amino repaglinide formation by LC-MS/MS method; assay type: ADME, Liver
[18] = target: T2, Cytochrome P450 2C8; test: Fraction metabolism via CYP2C8 in human liver microsomes; assay type: ADME
[19] = species on record: Homo sapiens; test: Drug metabolism in human patient assessed as fold change in metabolite M2/M1 AUC ratio at 0.25 mg co-treated with atorvastatin relative to atorvastatin non-treated patient; assay type: ADME, organism-based; conditions: in vivo
[20] = species on record: Homo sapiens; test: Ratio of AUC in human patient at 0.25 mg to AUC in human patient at 0.25 mg co-treated with gemfibrozil and itraconazole; assay type: ADME, organism-based; conditions: in vivo
[21] = target: T1, Cytochrome P450 3A5; test: Unbound intrinsic clearance in human recombinant CYP3A5 expressed in insect cells assessed as enzyme-mediated 2-despiperidyl-2-amino repaglinide formation per nanomole of protein at 0.5 to 150 uM by LC-MS/MS method; assay type: ADME
[22] = test system: Hepatocyte; test: Drug metabolism in human hepatocytes assessed as glucuronide formation measured per 10^6 cells at 0.5 to 150 uM by LC-MS/MS method; assay type: ADME, cell-based
[23] = Unbound intrinsic clearance in human hepatic S9 fraction assessed as 2-despiperidyl-2-(5-carboxypentylamine) repaglinide formation measured per mg of protein at 0.5 to 150 uM by LC-MS/MS method; assay type: ADME, tissue-based, Liver; conditions: s9, 150 µM
[24] = test system: Liver microsome; test: Drug metabolism in human liver microsomes assessed as 2-despiperidyl-2-amino repaglinide formation by LC-MS/MS method; assay type: ADME
[25] = test system: Liver microsome; test: Drug metabolism in human liver microsomes assessed as 2-despiperidyl-2-(5-carboxypentylamine) repaglinide formation by LC-MS/MS method; assay type: ADME
[26] = test system: Liver microsome; test: Unbound intrinsic clearance in human liver microsomes assessed as 2-despiperidyl-2-amino repaglinide formation measured per mg of protein at 0.5 to 150 uM by LC-MS/MS method; assay type: ADME
In short: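 Pooled HLM, 0.3 mg/ml, in 0.1 M phosphate pH 7.4 with 10 mM MgCl2 and NADPH regenerating system. Repaglinide at 8 levels, 0.5-150 μM; 37°C, 10 min. Metabolites by LC-MS/MS against authentic standards; fu_inc 0.85. Duplicates on three occasions.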

[27] = test system: Liver microsome; test: Drug metabolism in human liver microsomes assessed as 2-despiperidyl-2-(5-carboxypentylamine) repaglinide formation measured per mg of protein at 0.5 to 150 uM by LC-MS/MS method; assay type: ADME
[28] = species on record: Homo sapiens; test: Ratio of AUC in human patient at 0.25 mg to AUC in human patient at 0.25 mg co-treated with itraconazole; assay type: ADME, organism-based; conditions: in vivo
[29] = species on record: Homo sapiens; test: Drug metabolism in variable SLCO1B1 genotype containing human patient assessed as fold change in metabolite M2/M1 AUC ratio at 0.25 mg co-treated with gemfibrozil relative to gemfibrozil non-treated patient; assay type: ADME, organism-based; conditions: in vivo
[30] = species on record: Homo sapiens; test: Drug metabolism in human patient assessed as fold change in metabolite M2/M1 AUC ratio at 0.25 mg co-treated with telithromycin relative to telithromycin non-treated patient; assay type: ADME, organism-based; conditions: in vivo
[31] = target: T2, Cytochrome P450 2C8; test: Unbound intrinsic clearance in human recombinant CYP2C8 expressed in insect cells assessed as enzyme-mediated 2-despiperidyl-2-amino repaglinide formation per nanomole of protein at 0.5 to 150 uM by LC-MS/MS method; assay type: ADME

T1 sequence (P20815 whole entry): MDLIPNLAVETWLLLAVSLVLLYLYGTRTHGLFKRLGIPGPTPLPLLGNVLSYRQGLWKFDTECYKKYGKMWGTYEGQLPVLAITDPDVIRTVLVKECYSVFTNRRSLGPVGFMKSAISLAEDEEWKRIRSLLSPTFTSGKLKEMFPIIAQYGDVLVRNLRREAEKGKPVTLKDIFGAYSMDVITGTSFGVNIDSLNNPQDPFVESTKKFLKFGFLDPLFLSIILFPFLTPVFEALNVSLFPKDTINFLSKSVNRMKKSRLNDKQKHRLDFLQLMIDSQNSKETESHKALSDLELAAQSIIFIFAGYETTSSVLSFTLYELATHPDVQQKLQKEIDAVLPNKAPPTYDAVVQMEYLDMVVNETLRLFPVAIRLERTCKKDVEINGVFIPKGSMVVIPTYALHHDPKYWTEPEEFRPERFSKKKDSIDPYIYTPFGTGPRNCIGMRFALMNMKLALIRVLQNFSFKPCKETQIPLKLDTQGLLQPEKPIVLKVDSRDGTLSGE
Cytochrome P450 3A4, sequence (P08684 whole entry): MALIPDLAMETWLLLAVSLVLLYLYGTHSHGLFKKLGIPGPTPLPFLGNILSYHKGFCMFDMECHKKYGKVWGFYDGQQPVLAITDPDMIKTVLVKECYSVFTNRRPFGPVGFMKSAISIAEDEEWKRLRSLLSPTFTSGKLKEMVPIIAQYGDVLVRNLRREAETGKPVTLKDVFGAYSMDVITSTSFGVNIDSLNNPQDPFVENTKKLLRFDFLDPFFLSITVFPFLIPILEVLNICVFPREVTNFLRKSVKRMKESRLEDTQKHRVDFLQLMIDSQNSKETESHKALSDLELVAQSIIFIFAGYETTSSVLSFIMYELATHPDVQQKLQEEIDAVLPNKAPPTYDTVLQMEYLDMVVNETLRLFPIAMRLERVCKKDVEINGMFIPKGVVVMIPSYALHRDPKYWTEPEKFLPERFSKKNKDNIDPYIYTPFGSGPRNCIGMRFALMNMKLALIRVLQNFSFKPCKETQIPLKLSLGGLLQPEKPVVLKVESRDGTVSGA

Ratio [1]: 1.9
CL free [2]: 0.19 µL/min/nmol
CL free [3]: 5.6 µL/min/mg
CL free [4]: 3.3 uL/min/10^6cells
Vmax [5]: 170 pmol/min/mg
Vmax [6]: 46 pmol/min/mg
Ratio [7]: 1.2
Km [8]: 13 µM
fold change (FC) [9]: 0.87
Fm [10]: 0.19
Vmax [11]: 18 pmol/min/mg
CL free [12]: 70 µL/min/nmol
fold change (FC) [13]: 6.4
fold change (FC) [14]: 0.98
Fm [15]: 0.41
Ratio [16]: 8.1
Km [17]: 58 µM
Fm [18]: 0.63
fold change (FC) [19]: 1.05
Ratio [20]: 19
CL free [21]: 1.4 µL/min/nmol
Vmax [22]: 5.7 pmol/min/10^6cells
CL free [23]: 3.7 µL/min/mg
Km [24]: 47 µM
Km [25]: 24 µM
CL free [26]: 4.1 µL/min/mg
Vmax [27]: 28 pmol/min/mg
Ratio [28]: 1.4
fold change (FC) [29]: 0.38
fold change (FC) [30]: 3.9
CL free [31]: 3.7 µL/min/nmol
Compound: CCOc1cc(CC(=O)N[C@@H](CC(C)C)c2ccccc2N2CCCCC2)ccc1C(=O)O [REPAGLINIDE]
